According to ChEMBL document CHEMBL1122744, “2-Chloroethyl (methylsulfonyl)methanesulfonate and related (methylsulfonyl)methanesulfonates. Antineoplastic activity in vivo” (J Med Chem, 1984):

What was measured:
[1] = Ratio of median survival times for non-survivors at dose 33 mg/kg in exp2; type: functional
[2] = Ratio of number of 60-day survivors to the total treated mice at dose 50 mg/kg in exp4; 6/6; type: functional
[3] = Ratio of median survival times for non-survivors at dose 50 mg/kg in exp1; type: functional; set-up: unit: %
Method in brief: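 Mice were inoculated ip with 10^6 P388 leukemia cells on day 0. Groups of six (occasionally five) were dosed ip qd on days 1–5 with fresh suspensions; 30 mice served as untreated controls. Deaths were recorded daily up to day 60. T/C% compares the median survival of treated non-survivors (<60 days) with the control median. Medians used grouped data when there were no 30-day survivors, otherwise ungrouped data. t = toxic.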

Mus musculus [4] = experiment: Mortality by day 5 expressed as number of mice died to the total treated at dose 50 mg/kg in exp7; 0/6; type: ADME, organism-based; set-up: dose 50 mg/kg; conditions: in vivo
Mus musculus [5] = experiment: Median survival time of the untreated control groups, in which there are no 30-day survivors at dose 33 mg/kg in exp3; type: functional
[6] = Ratio of median survival times for non-survivors at dose 22 mg/kg in exp6; type: functional
Mus musculus [7] = experiment: Median survival time of the treated control groups, in which there are no 30-day survivors at dose 22 mg/kg in exp3; type: functional
Mus musculus [8] = experiment: Median survival time of the untreated control groups, in which there are no 30-day survivors at dose 50 mg/kg in exp1; type: functional
Mus musculus [9] = experiment: Mortality by day 5 expressed as number of mice died to the total treated at dose 100 mg/kg in exp1; 1/6; type: ADME, organism-based; set-up: dose 100 mg/kg; conditions: in vivo
[10] = Ratio of median survival times for non-survivors at dose 50 mg/kg in exp5; type: functional
Mus musculus [11] = experiment: Change in weight by day 5, obtained by subtracting treated groups of animals minus control groups of animals at dose 33 mg/kg in exp3.; type: functional
Method in brief: (§1)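 Mice were inoculated ip with 10^6 P388 leukemia cells on day 0 and weighed 19–22 g that day. Compound was given ip once daily on days 1–5, within about 5 min of preparing the solution or suspension, to groups of six (occasionally five). Thirty inoculated untreated mice served as controls. The value is the average weight change of treated mice minus that of controls on day 5.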

Mus musculus [12] = experiment: Median survival time of the untreated control groups, in which there are no 30-day survivors at dose 50 mg/kg in exp6; type: functional
Mus musculus [13] = experiment: Median survival time of the treated control groups, in which there are no 30-day survivors at dose 22 mg/kg in exp7; type: functional
Mus musculus [14] = experiment: Median survival time of the treated control groups, in which there are no 30-day survivors at dose 100 mg/kg in exp1; type: functional
[15] = Ratio of median survival times for non-survivors at dose 75 mg/kg in exp2; type: functional
[16] = Ratio of number of 30-day survivors to the total treated mice at dose 50 mg/kg in exp6; 3/6; type: functional
[17] = Ratio of median survival times for non-survivors at dose 22 mg/kg in exp5; type: functional
Mus musculus [18] = experiment: Median survival time of the untreated control groups, in which there are no 30-day survivors at dose 22 mg/kg in exp5; type: functional
Mus musculus [19] = experiment: Mortality by day 5 expressed as number of mice died to the total treated at dose 33 mg/kg in exp2; 0/5; type: ADME, organism-based; set-up: dose 33 mg/kg; conditions: in vivo
Mus musculus [20] = experiment: Median survival time of the untreated control groups, in which there are no 30-day survivors at dose 33 mg/kg in exp7; type: functional
Mus musculus [21] = experiment: Median survival time of the untreated control groups, in which there are no 30-day survivors at dose 33 mg/kg in exp4; type: functional
Mus musculus [22] = experiment: Change in weight by day 5, obtained by subtracting treated groups of animals minus control groups of animals at dose 33 mg/kg in exp7; type: functional; method in brief: as §1
Mus musculus [23] = experiment: Median survival time of the untreated control groups, in which there are no 30-day survivors at dose 50 mg/kg in exp5; type: functional
[24] = Ratio of median survival times for non-survivors at dose 33 mg/kg in exp3; type: functional
Mus musculus [25] = experiment: Mortality by day 5 expressed as number of mice died to the total treated at dose 200 mg/kg in exp1; 5/6; type: ADME, organism-based; set-up: dose 200 mg/kg; conditions: in vivo
Mus musculus [26] = experiment: Change in weight by day 5, obtained by subtracting treated groups of animals minus control groups of animals at dose 22 mg/kg in exp6; type: functional; method in brief: as §1
Mus musculus [27] = experiment: Median survival time of the untreated control groups, in which there are no 30-day survivors at dose 100 mg/kg in exp1; type: functional
[28] = Ratio of median survival times for non-survivors at dose 33 mg/kg in exp7; type: functional
Mus musculus [29] = experiment: Mortality by day 5 expressed as number of mice died to the total treated at dose 22 mg/kg in exp5; 0/6; type: ADME, organism-based; set-up: dose 22 mg/kg; conditions: in vivo
Mus musculus [30] = experiment: Median survival time of the treated control groups, in which there are no 30-day survivors at dose 75 mg/kg in exp2; type: functional
Mus musculus [31] = experiment: Median survival time of the treated control groups, in which there are no 30-day survivors at dose 22 mg/kg in exp5; type: functional
[32] = Ratio of number of 30-day survivors to the total treated mice at dose 50 mg/kg in exp2; 2/5; type: functional
Mus musculus [33] = experiment: Change in weight by day 5, obtained by subtracting treated groups of animals minus control groups of animals at dose 100 mg/kg in exp1; type: functional; method in brief: as §1
Mus musculus [34] = experiment: Median survival time of the untreated control groups, in which there are no 30-day survivors at dose 33 mg/kg in exp5; type: functional
[35] = Ratio of number of 30-day survivors to the total treated mice at dose 50 mg/kg in exp5; 3/6; type: functional
Mus musculus [36] = experiment: Median survival time of the untreated control groups, in which there are no 30-day survivors at dose 22 mg/kg in exp7; type: functional
Mus musculus [37] = experiment: Mortality by day 5 expressed as number of mice died to the total treated at dose 33 mg/kg in exp7; 0/6; type: ADME, organism-based; set-up: dose 33 mg/kg; conditions: in vivo
[38] = Ratio of number of 60-day survivors to the total treated mice at dose 33 mg/kg in exp4; 0/6; type: functional
Mus musculus [39] = experiment: Change in weight by day 5, obtained by subtracting treated groups of animals minus control groups of animals at dose 50 mg/kg in exp7; type: functional; method in brief: as §1
Mus musculus [40] = experiment: Change in weight by day 5, obtained by subtracting treated groups of animals minus control groups of animals at dose 33 mg/kg in exp6; type: functional; method in brief: as §1
Mus musculus [41] = experiment: Median survival time of the untreated control groups, in which there are no 30-day survivors at dose 100 mg/kg in exp2; type: functional
[42] = Ratio of median survival times for non-survivors at dose 22 mg/kg in exp7; type: functional
Mus musculus [43] = experiment: Median survival time of the treated control groups, in which there are no 30-day survivors at dose 22 mg/kg in exp6; type: functional
[44] = Ratio of median survival times for non-survivors at dose 50 mg/kg in exp6; type: functional
Mus musculus [45] = experiment: Mortality by day 5 expressed as number of mice died to the total treated at dose 33 mg/kg in exp5; 0/6; type: ADME, organism-based; set-up: dose 33 mg/kg; conditions: in vivo
Mus musculus [46] = experiment: Change in weight by day 5, obtained by subtracting treated groups of animals minus control groups of animals at dose 50 mg/kg in exp1.; type: functional; method in brief: as §1

CS(=O)(=O)CS(=O)(=O)OCCCl
Ratio [1]: 209
Ratio [2]: 6
Ratio [3]: 281
Mortality (Mus musculus [4]): 0
Median survival time (Mus musculus [5]): 11.1
Ratio [6]: 160
Median survival time (Mus musculus [7]): 18.5
Median survival time (Mus musculus [8]): 11.2
Mortality (Mus musculus [9]): 1
Ratio [10]: 225
Change in weight (Mus musculus [11]): -2.8
Median survival time (Mus musculus [12]): 13
Median survival time (Mus musculus [13]): 18
Median survival time (Mus musculus [14]): 17
Ratio [15]: 156
Ratio [16]: 3
Ratio [17]: 161
Median survival time (Mus musculus [18]): 12
Mortality (Mus musculus [19]): 0
Median survival time (Mus musculus [20]): 10.7
Median survival time (Mus musculus [21]): 10.5
Change in weight (Mus musculus [22]): -2.4
Median survival time (Mus musculus [23]): 12
Ratio [24]: 198
Mortality (Mus musculus [25]): 5
Change in weight (Mus musculus [26]): -1.4
Median survival time (Mus musculus [27]): 11.2
Ratio [28]: 179
Mortality (Mus musculus [29]): 0
Median survival time (Mus musculus [30]): 17.5
Median survival time (Mus musculus [31]): 19.4
Ratio [32]: 2
T-C (Mus musculus [33]): -4 g
Median survival time (Mus musculus [34]): 12
Ratio [35]: 3
Median survival time (Mus musculus [36]): 10.7
Mortality (Mus musculus [37]): 0
Ratio [38]: 0
Change in weight (Mus musculus [39]): -3
Change in weight (Mus musculus [40]): -2.1
Median survival time (Mus musculus [41]): 11.2
Ratio [42]: 168
Median survival time (Mus musculus [43]): 20.8
Ratio [44]: 335
Mortality (Mus musculus [45]): 0
T-C (Mus musculus [46]): -3.4 g
